Reference: ChEMBL document CHEMBL4261487, “Small structural changes of the imidazopyridine diacylglycerol acyltransferase 2 (DGAT2) inhibitors produce an improved safety profile” (Medchemcomm, 2017)

How the values were obtained:
[1] = system: Rattus norvegicus; assay: Toxicity in Wistar Han IGS rat at 10 mg/kg, po qd administered for 14 days; format: organism-based; conditions: in vivo, 336 h
How it was run: (§1)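 Wistar Han rats, daily oral dosing for 14 days (5/sex/dose) or 1 month (10/sex/dose); microscopic findings reported as incidence by sex, plus organ weights.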

[2] = system: Rattus norvegicus; assay: Unbound Cmax in Wistar Han IGS rat at 300 mg/kg, po qd administered for 1 month; format: ADME, organism-based; conditions: in vivo
How it was run: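 Wistar Han rats were dosed orally once daily for 14 days (exploratory, 5/sex/dose) or 1 month (toxicity, 10/sex/dose). Toxicokinetic satellite animals (3–4/sex/dose) were used, and steady-state systemic exposure is given as the mean of male and female values combined.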

[3] = system: Rattus norvegicus; assay: Toxicity in Wistar Han IGS rat at 30 mg/kg, po qd administered for 1 month; format: organism-based; conditions: in vivo; how it was run: as §1
[4] = system: Canis familiaris; assay: Unbound Cmax in beagle dog […] at 75 mg/kg, po qd administered for 14 days; format: ADME, organism-based, Canis lupus familiaris; conditions: in vivo, 336 h
How it was run: (§2)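 Exploratory 14-day dog toxicity study with daily oral dosing. Toxicokinetic exposure is reported as the mean with male and female systemic values combined.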

[5] = system: Canis familiaris; assay: Unbound Cmax in beagle dog […] at 300 mg/kg, po qd administered for 14 days; format: ADME, organism-based, Canis lupus familiaris; conditions: in vivo, 336 h; how it was run: as §2
[6] = system: Canis familiaris; assay: Toxicity in telemetered beagle dog assessed as change in ECG intervals at 5 mg/kg administered via oral gavage measured over 24 hrs; format: organism-based, Canis lupus familiaris; conditions: in vivo
[7] = system: Canis familiaris; assay: Toxicity in beagle dog assessed as renal tubular degeneration at 300 mg/kg, po qd administered for 14 days; format: organism-based, Canis lupus familiaris; conditions: in vivo, 336 h
[8] = system: Rattus norvegicus; assay: Toxicity in Wistar Han IGS rat assessed as gastric smooth muscle degeneration at 500 mg/kg, po qd administered for 14 days; format: organism-based; conditions: in vivo, 336 h; how it was run: as §1
[9] = system: Canis familiaris; assay: Unbound Cmax in beagle dog at 5 mg/kg, po qd administered for 1 month; format: ADME, organism-based, Canis lupus familiaris; conditions: in vivo
How it was run: (§3)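 One-month dog toxicity study with once-daily oral dosing. Toxicity groups were 2/sex/dose, and unbound peak exposure was taken from toxicokinetic sampling.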

[10] = system: Canis familiaris; assay: Toxicity in telemetered beagle dog assessed as multiple bouts of emesis at 75 mg/kg administered via oral gavage measured within 4 hrs of dosing; format: organism-based, Canis lupus familiaris; conditions: in vivo
[11] = system: Canis familiaris; assay: Toxicity in telemetered beagle dog assessed as foamy white salivation at 75 mg/kg administered via oral gavage measured within 4 hrs of dosing; format: organism-based, Canis lupus familiaris; conditions: in vivo
[12] = system: Canis familiaris; assay: Toxicity in beagle dog assessed as prolongation of QTc interval at 100 to 150 mg/kg, po qd administered for 25 days; format: organism-based, Canis lupus familiaris; conditions: in vivo, 600 h
[13] = system: Rattus norvegicus; assay: In vivo inhibition of DGAT2 in Wistar Han IGS rat assessed as coverage of in vitro IC50 for rat DGAT2 at 100 mg/kg, po qd administered for 14 days; format: functional; parameters: scale not given: the % may be the effect or the level left
How it was run: (§4)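 Wistar Han rats, once-daily oral dosing for 14 days (exploratory, 5/sex/dose) or 1 month (10/sex/dose); toxicokinetics in 3–4/sex/dose with sexes combined; coverage is the average % above rat DGAT2 IC50 at steady state over the 24 h dosing interval.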

[14] = system: Rattus norvegicus; assay: In vivo inhibition of DGAT2 in Wistar Han IGS rat assessed as coverage of in vitro IC50 for rat DGAT2 at 500 mg/kg, po qd administered for 14 days; format: functional; parameters: scale not given: the % may be the effect or the level left; how it was run: as §4
[15] = system: Canis familiaris; assay: In vivo inhibition of DGAT2 in beagle dog assessed as coverage of in vitro IC50 for dog DGAT2 at 75 mg/kg, po qd administered for 14 days; format: functional, Canis lupus familiaris; parameters: scale not given: the % may be the effect or the level left
How it was run: (§5)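 Beagle dogs, once-daily oral dosing for 14 days or 1 month; systemic exposure with sexes combined; coverage is the average % above dog DGAT2 IC50 at steady state over the 24 h dosing interval.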

[16] = system: Canis familiaris; assay: In vivo inhibition of DGAT2 in beagle dog assessed as coverage of in vitro IC50 for dog DGAT2 at 50 mg/kg, po qd administered for 1 month; format: functional, Canis lupus familiaris; parameters: scale not given: the % may be the effect or the level left; how it was run: as §5
[17] = system: Canis familiaris; assay: Toxicity in telemetered beagle dog assessed as increase in heart rate at 75 mg/kg administered via oral gavage measured over 24 hrs; format: organism-based, Canis lupus familiaris; conditions: in vivo
[18] = system: Canis familiaris; assay: Toxicity in telemetered beagle dog assessed as increase in systolic pressure at 75 mg/kg administered via oral gavage measured over 24 hrs; format: organism-based, Canis lupus familiaris; conditions: in vivo
[19] = system: Canis familiaris; assay: Toxicity in telemetered beagle dog assessed as increase in heart rate at 20 mg/kg, iv administered as single bolus dose over 2 mins; format: organism-based, Canis lupus familiaris; conditions: in vivo
[20] = biological target: T1, Diacylglycerol O-acyltransferase 2 (Rattus norvegicus, UniProt Q5FVP8); assay: Inhibition of rat DGAT2
T1 sequence (Q5FVP8 whole entry): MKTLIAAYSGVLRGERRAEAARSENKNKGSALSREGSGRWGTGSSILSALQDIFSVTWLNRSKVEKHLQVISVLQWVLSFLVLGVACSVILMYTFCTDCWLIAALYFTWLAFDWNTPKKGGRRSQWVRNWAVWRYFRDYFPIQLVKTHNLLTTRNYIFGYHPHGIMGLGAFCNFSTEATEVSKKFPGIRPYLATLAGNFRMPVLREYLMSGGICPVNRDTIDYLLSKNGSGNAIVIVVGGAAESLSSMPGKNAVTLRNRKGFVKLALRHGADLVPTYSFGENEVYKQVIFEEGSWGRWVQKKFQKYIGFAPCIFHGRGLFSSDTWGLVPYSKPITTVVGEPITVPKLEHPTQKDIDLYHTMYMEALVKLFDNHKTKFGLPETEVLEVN

[21] = biological target: T2, Diacylglycerol O-acyltransferase 2 (Canis lupus familiaris, UniProt A0A8I3NDW2); assay: Inhibition of dog DGAT2
T2 sequence (A0A8I3NDW2 whole entry): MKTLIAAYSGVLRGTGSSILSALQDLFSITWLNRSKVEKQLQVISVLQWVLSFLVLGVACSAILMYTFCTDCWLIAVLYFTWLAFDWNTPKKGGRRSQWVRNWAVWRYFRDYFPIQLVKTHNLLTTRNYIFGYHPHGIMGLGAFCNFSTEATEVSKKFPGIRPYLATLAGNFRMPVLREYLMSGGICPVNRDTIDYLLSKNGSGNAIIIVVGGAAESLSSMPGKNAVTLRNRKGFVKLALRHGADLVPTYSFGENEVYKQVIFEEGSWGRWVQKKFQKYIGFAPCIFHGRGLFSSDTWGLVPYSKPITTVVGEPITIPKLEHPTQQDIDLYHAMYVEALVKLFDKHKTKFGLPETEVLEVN

[22] = Apparent intrinsic clearance in dog hepatocytes assessed per million cells; format: ADME, cell-based, Canis lupus familiaris, Hepatocyte
[23] = Fraction unbound in rat plasma; format: ADME, cell-free
[24] = Ratio of Cmax in beagle dog at 10 mg/kg, po qd administered for 1 month to IC50 for in vitro inhibition of dog DGAT2; format: organism-based, Canis lupus familiaris; conditions: in vivo
How it was run: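 One-month toxicity study in Beagle dogs with N = 2/sex/dose. Plasma exposure at each dose level was referenced to the dog DGAT2 enzymatic IC50, reported as the geometric mean of at least three replicates.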

[25] = system: Canis familiaris; assay: Unbound Cmax in beagle dog at 3 mg/kg, po qd administered for 1 month; format: ADME, organism-based, Canis lupus familiaris; conditions: in vivo; how it was run: as §3
[26] = Ratio of Cmax in telemetered beagle dog at 50 mg/kg administered via oral gavage measured over 24 hrs to IC50 for in vitro inhibition of dog DGAT2; format: organism-based, Canis lupus familiaris; conditions: in vivo
How it was run: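 Telemetered Beagle dogs given single oral doses (5, 25 and 50 mg kg–1), with systolic and diastolic blood pressure and heart rate monitored after dosing. Cmax is related to the dog DGAT2 enzymatic IC50, which is the geometric mean of at least three replicates.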

[27] = system: Canis familiaris; assay: Toxicity in telemetered beagle dog assessed as increase in diastolic pressure at 5 mg/kg administered via oral gavage measured during 4 hrs of post dosing; format: organism-based, Canis lupus familiaris; conditions: in vivo

With CS(=O)(=O)O.O=C([C@@H]1CCCN(c2ccc3nc(C4(n5cc(Cl)cn5)CC4)[nH]c3n2)C1)N1CCCC1 the Activity [1] was “Non-Toxic”, the fCmax [2] was 13.9 µM and the Activity [3] was “Non-Toxic”. The fCmax [4] was 6.54 µM, the fCmax [5] was 15.3 µM and the Activity [6] was “Non-Toxic”. The Activity [7] was “Toxic”, the Activity [8] was “Toxic” and the fCmax [9] was 1010 nM. For the same compound, the Activity [10] was “Toxic”, the Activity [11] was “Toxic” and the Activity [12] was “Toxic”. The Activity [13] was 98%, the Activity [14] was >99% and the Activity [15] was 99%. The Activity [16] was >99%, the Activity [17] was 8 to 30 bpm and the Activity [18] was 5 mmHg. It also gave an Activity [19] of 27 bpm.

In the case of C[C@@H](c1nc2ccc(N3CCC[C@@H](C(=O)N4CCCC4)C3)nc2[nH]1)n1cc(Cl)cn1, the IC50 [20] is reported as 155 nM, the IC50 [21] is reported as 41 nM and the “CLH(app)” value [22] is reported as 8.4 µL/min. For the same compound, the fraction unbound [23] was 0.14, the Ratio [24] was 31 and the fCmax [25] was 454 nM. For the same compound, the Ratio [26] was 110 and the Activity [27] was 4 to 6 mmHg.
